Each structure is given as a SMILES string.

From ChEMBL document CHEMBL4364260, “Discovery of Ziresovir as a Potent, Selective, and Orally Bioavailable Respiratory Syncytial Virus Fusion Protein Inhibitor” (J Med Chem, 2019) come the findings set out here.

The nature of data set [1]: Cytotoxicity against human Hep2 cells assessed as reduction in cell viability after 5 days by CCK-8 assay. Format: cell-based. The settings on record: HEp-2 cells. An outline of the steps:
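Uninfected HEp-2 cells (6000/well) were incubated 5 days with serially diluted compound. Viability was read by CCK-8, and CC50 is the concentration toxic to 50% of cells.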

Data set [2] is described as follows: Antiviral activity against Human respiratory syncytial virus A strain Long infected in human Hep2 cells assessed as reduction in virus induced cytopathic effect in presence of 10% FBS after 5 days by CCK-8 assay. The settings on record: HEp-2, 120 h. Format: functional, cell-based. An outline of the steps:
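HEp-2 cells seeded at 6000/well and infected the next day at MOI 0.02, a dose that gives about 90% CPE by day 5. Serial compound dilutions were present throughout, in standard medium with 10% FBS. Viability was read by CCK-8 at day 5, and EC50 is the concentration that cuts CPE by 50%.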

Data set [3] in a line: Therapeutic index, ratio of CC50 of human Hep2 cells to EC50 for antiviral activity against human respiratory syncytial virus long strain infected in human Hep2 cells after 5 days by CCK-8 assay. Format: toxicity, cell-based. The settings on record: HEp-2 cells, read-out: Ratio CC50/EC50. An outline of the steps:
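TI is CC50 over EC50. CC50 comes from uninfected HEp-2 cells; EC50 from 50% reduction of RSV Long CPE in HEp-2 cells (MOI 0.02, 5 days). Both were read by CCK-8 viability.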
On the technique in general: Formazan colour is commonly taken as a measure of viable cells.

Data set [4] in a line: AUC (0 to 24 hrs) in Wistar-Han rat at 10 mg/kg, po administered as single dose via gavage and measured up to 24 hrs by LC/MS/MS analysis. Format: ADME, organism-based. Details: dose 10 mg/kg, time < 24 hr, route oral. As to conditions: in vivo. In a few lines: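 Single-dose PK in male Wistar-Han rats at 2 mg/kg iv or 10 mg/kg po, as a solution in 5% DMSO, 40% PEG400 and 55% 0.9% sodium chloride.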

Data set [5] is described as follows: Plasma clearance in Wistar-Han rat at 2 mg/kg, iv or 10 mg/kg, po administered as single dose via gavage and measured up to 24 hrs by LC/MS/MS analysis. The data set is classed as ADME, organism-based. In a few lines:
(§1)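 Male Wistar-Han rats, single dose, 2 mg/kg iv and 10 mg/kg po, run by standard procedures.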

Data set [6] in a line: Half-life in Wistar-Han rat at 2 mg/kg, iv administered as single dose and measured up to 24 hrs by LC/MS/MS analysis. The data set is classed as ADME, organism-based. The settings on record: in vivo. In a few lines: as §1
A short description of data set [7]: Volume of distribution at steady state in Wistar-Han rat at 2 mg/kg, iv or 10 mg/kg, po administered as single dose via gavage and measured up to 24 hrs by LC/MS/MS analysis. Format: ADME, organism-based. The settings on record: in vivo, read-out: Vdss. An outline of the steps: as §1
Data set [8] can be described thus: Oral bioavailability in Wistar-Han rat at 10 mg/kg administered as single dose via gavage and measured up to 24 hrs by LC/MS/MS analysis. Format: ADME, organism-based. As to conditions: in vivo. In a few lines: as §1

As usually defined, the CC50 is the concentration at which the toxic effect on the cells reaches its halfway point. The term EC50 denotes the concentration needed to bring the measured effect to its halfway point. As for `Cc1ccc2nc(N3CCS(=O)(=O)c4ccccc4C3)nc(NCC(C)(C)N)c2c1`, the CC50 at 120 h in data set [1] was 20000 nM. Also, in data set [2], the EC50 is 16 nM. For the same molecule, the selectivity ratio at 120 h in data set [3] came to 1250.

Turning to `NC1(CNc2cc(N3CCS(=O)(=O)c4ccccc4C3)nc3ccncc23)COC1`, the CC50 at 120 h in data set [1] worked out at 99000 nM. Besides, the EC50 in data set [2] was 12 nM. Moreover, the selectivity ratio at 120 h in data set [3] worked out at 8250.

Turning to `NC1(CNc2cc(N3CCS(=O)(=O)c4ccccc4C3)cc3ccccc23)COC1`, in data set [1], the CC50 at 120 h is 71000 nM. The EC50 in data set [2] was over 31600 nM. The selectivity ratio at 120 h in data set [3] was under 2.

For the molecule `NC1(CNc2cc(N3CCS(=O)(=O)c4ccccc4C3)nc3ccc(CO)cc23)COC1`, in data set [1], the CC50 at 120 h is over 100000 nM. The EC50 in data set [2] worked out at 2 nM. Further, in data set [3], the selectivity ratio at 120 h was over 50000.

For the molecule `NC1(CNc2cc(N3CCS(=O)(=O)c4ccccc4C3)nc3ccc(Cl)cc23)COC1`, the CC50 at 120 h in data set [1] turned out to be 87000 nM. For the same molecule, the EC50 in data set [2] amounted to 34 nM. The selectivity ratio at 120 h in data set [3] worked out at 2560.

As to `Cc1ccc2nc(N3CCS(=O)(=O)c4ccccc4C3)nc(NCC3(N)CCC3)c2c1`, the CC50 at 120 h in data set [1] came out at 21000 nM. The EC50 in data set [2] turned out to be 100 nM. Also, the selectivity ratio at 120 h in data set [3] turned out to be 210.

For `Cc1cc2c(NCC3(N)COC3)cc(N3CCS(=O)(=O)c4ccccc4C3)nc2c(F)c1F`, in data set [1], the CC50 at 120 h stood at 53000 nM. Moreover, the EC50 in data set [2] came out at 510 nM. Moreover, the selectivity ratio at 120 h in data set [3] was found to be 104.

Take `Cc1cc2c(NCC3(N)COC3)cc(N3CCS(=O)(=O)c4ccccc4C3)nc2cc1F`: the CC50 at 120 h in data set [1] turned out to be 64000 nM. The EC50 in data set [2] stood at 21 nM. Also, in data set [3], the selectivity ratio at 120 h stood at 3050.

For the molecule `Cc1ccc2nc(N3CCS(=O)(=O)c4c(F)cccc4C3)cc(NCC3(N)COC3)c2c1`, the CC50 at 120 h in data set [1] worked out at 35000 nM. Besides, in data set [2], the EC50 came to 3 nM. In addition, in data set [3], the selectivity ratio at 120 h is 11700.

For orientation: AUC(0-t) means exposure summed from dosing to a finite time, without extrapolation to infinity. Higher therefore signals high exposure. By half-life is commonly meant how long it takes for the measured level to halve. As a reminder, the bioavailability is the share of a dose that reaches the circulation, judged against a reference dose that is usually intravenous. As to `Cc1ccc2nc(N3CCS(=O)(=O)c4ccccc4C3)cc(NCC3(N)COC3)c2c1`, in data set [1], the CC50 at 120 h was over 100000 nM. Moreover, the EC50 in data set [2] came out at 2 nM. Also, in data set [3], the selectivity ratio at 120 h is over 50000. Moreover, the AUC(0-t) at 24 h in data set [4] stood at 442 ng·h/mL. The clearance in data set [5] is 51 mL/min/kg. The molecule also gave a half-life in data set [6] of 1.7 h. In addition, the Vd in data set [7] was 4.1 L/kg. This molecule displayed a bioavailability in data set [8] of 13%.

`Cc1ccc2nc(N3CCS(=O)(=O)c4ccccc4C3)nc(NCC3(N)CC3)c2c1`: the CC50 at 120 h in data set [1] turned out to be 13000 nM. Further, the EC50 in data set [2] was 4 nM. Besides, the selectivity ratio at 120 h in data set [3] worked out at 3250.

For `Cc1ccc2nc(N3CCS(=O)(=O)c4cc(Cl)ccc4C3)cc(NCC3(N)COC3)c2c1`, in data set [1], the CC50 at 120 h was determined as 15000 nM. In addition, the EC50 in data set [2] was 27 nM. The selectivity ratio at 120 h in data set [3] worked out at 560.

Take `COc1ccc2c(c1)S(=O)(=O)CCN(c1cc(NCC3(N)COC3)c3cc(C)ccc3n1)C2`: in data set [1], the CC50 at 120 h was found to be 92000 nM. In addition, the EC50 in data set [2] amounted to 1 nM. Also, in data set [3], the selectivity ratio at 120 h was found to be 92000.

`Cc1ccc2nc(N3CCS(=O)(=O)c4ccc(F)cc4C3)cc(NCC3(N)COC3)c2c1`: in data set [1], the CC50 at 120 h was determined as 93000 nM. In data set [2], the EC50 is 72 nM. In addition, the selectivity ratio at 120 h in data set [3] worked out at 1290.

Consider `Cc1ccc2c(c1)S(=O)(=O)CCN(c1cc(NCC3(N)COC3)c3cc(C)ccc3n1)C2`, for which the CC50 at 120 h in data set [1] is 91000 nM. Further, the EC50 in data set [2] was 5 nM. Moreover, the selectivity ratio at 120 h in data set [3] was determined as 18200.

For the molecule `Cc1ccc2nc(N3CCS(=O)(=O)c4ccccc4C3)cc(NCC3(N)COC3)c2c1F`, the CC50 at 120 h in data set [1] was found to be 93000 nM. Also, the EC50 in data set [2] is 23 nM. Also, in data set [3], the selectivity ratio at 120 h amounted to 4040.

As for `Cc1ccc2cc(N3CCS(=O)(=O)c4ccccc4C3)nc(NCC3(N)COC3)c2c1`, the CC50 at 120 h in data set [1] worked out at 81000 nM. Also, the EC50 in data set [2] was 220 nM. Besides, in data set [3], the selectivity ratio at 120 h stood at 370.

On to `Cc1ccc2nc(N3CCS(=O)(=O)c4ccc(O)cc4C3)cc(NCC3(N)COC3)c2c1`, for which the CC50 at 120 h in data set [1] is over 100000 nM. Also, the EC50 in data set [2] was 0.8 nM. Further, in data set [3], the selectivity ratio at 120 h is over 125000.

With `COc1cccc2c1S(=O)(=O)CCN(c1cc(NCC3(N)COC3)c3cc(C)ccc3n1)C2`, in data set [1], the CC50 at 120 h is over 100000 nM. For the same molecule, the EC50 in data set [2] came out at 350 nM. For the same molecule, the selectivity ratio at 120 h in data set [3] is over 286.

Take `COc1ccc2c(c1)CN(c1cc(NCC3(N)COC3)c3cc(C)ccc3n1)CCS2(=O)=O`: the CC50 at 120 h in data set [1] was 90000 nM. In addition, the EC50 in data set [2] came to 3 nM. In data set [3], the selectivity ratio at 120 h worked out at 30000.

As for `Cc1ccc2c(c1)S(=O)(=O)CCN(c1cc(NCC3(N)COC3)c3ccccc3n1)C2`, the cytotoxic concentration (CC50) at 120 h in data set [1] turned out to be 95000 nM. Besides, the EC50 in data set [2] was determined as 74 nM. In addition, the selectivity ratio at 120 h in data set [3] is 1280.

With `CC(C)(O)c1ccc2nc(N3CCS(=O)(=O)c4ccccc4C3)cc(NCC3(N)COC3)c2c1`, the CC50 at 120 h in data set [1] was over 100000 nM. The EC50 in data set [2] is over 100000 nM. The selectivity ratio at 120 h in data set [3] was under 1.

For the molecule `COc1ccc2c(c1)S(=O)(=O)CCN(c1cc(NCC3(N)COC3)c3ccccc3n1)C2`, the CC50 at 120 h in data set [1] was over 100000 nM. The EC50 in data set [2] is 8 nM. In addition, the selectivity ratio at 120 h in data set [3] is over 12500.

On to `Cc1ccc2nc(N3CCS(=O)(=O)c4cc(F)ccc4C3)cc(NCC3(N)COC3)c2c1`, for which the CC50 at 120 h in data set [1] is 79000 nM. For the same molecule, the EC50 in data set [2] was 10 nM. The selectivity ratio at 120 h in data set [3] was determined as 7900.

For `NC1(CNc2nc(N3CCS(=O)(=O)c4ccccc4C3)nc3ccccc23)COC1`, the CC50 at 120 h in data set [1] is over 100000 nM. Further, the EC50 in data set [2] came out at 20 nM. Besides, in data set [3], the selectivity ratio at 120 h is over 5000.
